Source: ChEMBL document CHEMBL4842326, “Design, synthesis and biological evaluation of 3, 4-disubstituted-imidazolidine-2, 5-dione derivatives as HDAC6 selective inhibitors” (Eur J Med Chem, 2021)

What was measured:
[1] = molecular target: T1, Protein deacetylase HDAC6 (Homo sapiens, UniProt Q9UBN7); assay: Inhibition of HDAC6 (unknown origin) using Ac-LeuGlyLy-s(Ac)-AMC as substrate preincubated for 10 mins followed by substrate addition and further incubated for 2 hrs by fluorescence microtiter plate reader assay
T1 sequence (Q9UBN7 whole entry): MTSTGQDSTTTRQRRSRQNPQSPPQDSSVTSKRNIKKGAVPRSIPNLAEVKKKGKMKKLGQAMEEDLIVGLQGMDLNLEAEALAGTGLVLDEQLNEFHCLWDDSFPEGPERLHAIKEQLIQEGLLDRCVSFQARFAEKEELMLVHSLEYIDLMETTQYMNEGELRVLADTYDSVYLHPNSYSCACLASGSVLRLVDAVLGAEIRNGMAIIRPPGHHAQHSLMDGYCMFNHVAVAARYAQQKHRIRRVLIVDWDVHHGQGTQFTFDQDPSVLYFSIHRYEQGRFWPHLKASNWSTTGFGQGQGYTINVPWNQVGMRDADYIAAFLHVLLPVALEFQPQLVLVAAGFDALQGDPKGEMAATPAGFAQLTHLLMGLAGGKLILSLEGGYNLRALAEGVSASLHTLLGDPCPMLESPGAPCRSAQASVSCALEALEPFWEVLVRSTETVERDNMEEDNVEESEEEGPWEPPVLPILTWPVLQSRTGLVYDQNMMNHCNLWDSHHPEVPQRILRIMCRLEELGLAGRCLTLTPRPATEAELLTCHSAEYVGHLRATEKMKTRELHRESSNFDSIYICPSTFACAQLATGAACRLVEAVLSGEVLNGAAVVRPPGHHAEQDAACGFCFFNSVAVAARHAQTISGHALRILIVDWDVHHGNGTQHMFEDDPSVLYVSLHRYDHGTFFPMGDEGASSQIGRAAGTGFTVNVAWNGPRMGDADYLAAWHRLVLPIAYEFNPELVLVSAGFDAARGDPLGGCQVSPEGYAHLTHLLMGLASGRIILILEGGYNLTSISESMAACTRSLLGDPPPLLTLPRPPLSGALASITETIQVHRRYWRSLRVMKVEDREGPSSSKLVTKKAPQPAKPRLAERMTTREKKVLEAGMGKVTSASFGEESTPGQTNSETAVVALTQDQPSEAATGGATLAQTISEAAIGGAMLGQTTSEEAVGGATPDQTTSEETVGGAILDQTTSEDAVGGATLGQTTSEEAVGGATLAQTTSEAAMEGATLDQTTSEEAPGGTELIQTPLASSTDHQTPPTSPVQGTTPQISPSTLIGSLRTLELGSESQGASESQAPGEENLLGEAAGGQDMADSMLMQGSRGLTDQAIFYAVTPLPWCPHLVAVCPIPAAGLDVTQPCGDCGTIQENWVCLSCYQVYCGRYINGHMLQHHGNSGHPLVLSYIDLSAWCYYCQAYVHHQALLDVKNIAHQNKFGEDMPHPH

Histone deacetylase 1 [2] = molecular target: T2, Histone deacetylase 1 (Homo sapiens, UniProt Q13547); assay: Inhibition of HDAC1 (unknown origin) using Ac-LeuGlyLys(Ac)-AMC as substrate preincubated for 10 mins followed by substrate addition and further incubated for incubated for 1 hrs by fluorescence microtiter plate reader assay
T2 sequence (Q13547 whole entry): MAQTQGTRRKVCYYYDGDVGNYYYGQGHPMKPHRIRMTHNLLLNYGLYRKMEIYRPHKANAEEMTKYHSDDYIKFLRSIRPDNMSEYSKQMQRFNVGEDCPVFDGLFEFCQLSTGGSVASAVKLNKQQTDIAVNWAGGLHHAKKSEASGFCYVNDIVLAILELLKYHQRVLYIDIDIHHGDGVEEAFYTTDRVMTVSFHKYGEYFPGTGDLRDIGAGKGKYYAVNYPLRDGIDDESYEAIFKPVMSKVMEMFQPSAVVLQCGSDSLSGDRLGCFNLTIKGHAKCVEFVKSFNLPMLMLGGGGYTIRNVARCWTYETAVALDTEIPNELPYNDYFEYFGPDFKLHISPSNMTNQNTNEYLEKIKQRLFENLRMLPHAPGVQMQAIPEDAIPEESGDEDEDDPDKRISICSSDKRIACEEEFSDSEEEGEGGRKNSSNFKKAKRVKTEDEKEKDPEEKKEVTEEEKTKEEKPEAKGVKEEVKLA

Histone deacetylase 8 [3] = molecular target: T3, Histone deacetylase 8 (Homo sapiens, UniProt Q9BY41); assay: Inhibition of HDAC8 (unknown origin) using Ac-LeuGlyLys(tfa)-AMC as substrate preincubated for 10 mins followed by substrate addition and further incubated for incubated for 1 hrs by fluorescence microtiter plate reader assay
T3 sequence (Q9BY41 whole entry): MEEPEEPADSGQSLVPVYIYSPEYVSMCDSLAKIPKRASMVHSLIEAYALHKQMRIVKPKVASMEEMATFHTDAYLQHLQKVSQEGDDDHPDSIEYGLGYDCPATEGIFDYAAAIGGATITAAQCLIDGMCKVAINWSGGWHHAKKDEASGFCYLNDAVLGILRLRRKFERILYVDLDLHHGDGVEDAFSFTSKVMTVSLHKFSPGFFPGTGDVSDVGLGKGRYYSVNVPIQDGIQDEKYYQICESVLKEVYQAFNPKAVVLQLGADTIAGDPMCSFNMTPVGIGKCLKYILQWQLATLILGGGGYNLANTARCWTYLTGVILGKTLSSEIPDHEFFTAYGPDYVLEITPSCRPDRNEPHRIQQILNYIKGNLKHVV

Histone deacetylase 2 [4] = molecular target: T4, Histone deacetylase 2 (Homo sapiens, UniProt Q92769)
T4 sequence (Q92769 whole entry): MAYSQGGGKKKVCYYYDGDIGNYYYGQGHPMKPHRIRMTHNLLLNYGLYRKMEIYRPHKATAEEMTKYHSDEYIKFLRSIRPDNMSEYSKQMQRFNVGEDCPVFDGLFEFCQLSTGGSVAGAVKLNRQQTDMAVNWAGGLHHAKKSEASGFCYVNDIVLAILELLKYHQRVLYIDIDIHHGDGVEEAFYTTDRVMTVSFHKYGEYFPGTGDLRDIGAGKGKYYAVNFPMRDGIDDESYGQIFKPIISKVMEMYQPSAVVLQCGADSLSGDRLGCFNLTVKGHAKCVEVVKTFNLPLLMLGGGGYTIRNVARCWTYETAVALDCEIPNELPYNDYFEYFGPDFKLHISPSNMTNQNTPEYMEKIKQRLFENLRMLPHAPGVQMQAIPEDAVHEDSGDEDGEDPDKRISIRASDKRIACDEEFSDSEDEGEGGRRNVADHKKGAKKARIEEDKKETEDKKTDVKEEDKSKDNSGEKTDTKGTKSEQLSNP

Histone deacetylase 1 [5] = molecular target: T2, Histone deacetylase 1; assay: Inhibition of HDAC1 (unknown origin)
Histone deacetylase 8 [6] = molecular target: T3, Histone deacetylase 8; assay: Inhibition of HDAC8 (unknown origin)
Histone deacetylase 2 [7] = molecular target: T4, Histone deacetylase 2; assay: Inhibition of HDAC2 (unknown origin)
Histone deacetylase 3 = Histone deacetylase 3 (Homo sapiens, UniProt O15379); assay: Inhibition of HDAC3 (unknown origin)
Histone deacetylase 3, sequence (O15379 whole entry): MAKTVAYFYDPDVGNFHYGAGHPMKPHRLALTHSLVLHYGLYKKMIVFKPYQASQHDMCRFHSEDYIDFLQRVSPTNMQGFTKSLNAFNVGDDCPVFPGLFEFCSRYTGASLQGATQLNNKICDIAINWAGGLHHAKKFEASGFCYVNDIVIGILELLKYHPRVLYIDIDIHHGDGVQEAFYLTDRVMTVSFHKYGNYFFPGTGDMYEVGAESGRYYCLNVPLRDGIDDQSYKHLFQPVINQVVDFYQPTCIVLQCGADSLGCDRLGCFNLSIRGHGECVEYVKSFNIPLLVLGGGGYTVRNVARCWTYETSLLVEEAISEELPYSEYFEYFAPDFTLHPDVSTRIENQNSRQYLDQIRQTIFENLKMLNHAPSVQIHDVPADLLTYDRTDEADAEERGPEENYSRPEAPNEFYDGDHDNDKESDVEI

Homo sapiens [8] = species: Homo sapiens; assay: Selectivity ratio of IC50 for HDAC8 (unknown origin) to IC50 for HDAC6 (unknown origin)
Homo sapiens [9] = species: Homo sapiens; assay: Selectivity ratio of IC50 for HDAC2 (unknown origin) to IC50 for HDAC6 (unknown origin)
Homo sapiens [10] = species: Homo sapiens; assay: Selectivity ratio of IC50 for HDAC1 (unknown origin) to IC50 for HDAC6 (unknown origin)
HL-60 [11] = assay: Antiproliferative activity against human HL-60 cells assessed as inhibition of cell proliferation after 48 hrs by MTT assay; type: functional, cell-based; settings: HL-60, 48 h
Outline: (§1)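 Leukemia/myeloma lines grown in RPMI1640 with 10% FBS at 37 °C, 5% CO2; seeded at 3500–4000 cells/well, cultured overnight, then exposed to serial dilutions for 48 h.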

[12] = Cytotoxicity against human GEC1 cells assessed as decrease in cell viability after 48 hrs by MTT assay; type: cell-based; settings: GEC1, 48 h
Outline: (§2)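 Normal cells: HUVECs in RPMI1640 with 10% FBS plus 0.1% heparin, GEC-1 in RPMI1640 with 10% FBS. Seeded 8 h, then treated with serial dilutions for 48 h; 0.5% MTT for 4 h, supernatant removed, DMSO added, absorbance read at 570 nm.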

HEL = assay: Antiproliferative activity against human HEL cells assessed as inhibition of cell proliferation after 48 hrs by MTT assay; type: functional, cell-based; outline: as §1
KG-1 = assay: Antiproliferative activity against human KG-1 cells assessed as inhibition of cell proliferation after 48 hrs by MTT assay; type: functional, cell-based; settings: KG-1, 48 h; outline: as §1
HL-60 [13] = assay: Induction of apoptosis in human HL-60 cells assessed as early apoptotic cells at 3 uM after 48 hrs by Annexin V-FITC/propidium iodide staining based flow cytometric analysis (reference value: […]%); type: functional
HUVEC = assay: Cytotoxicity against human HUVEC cells assessed as decrease in cell viability after 48 hrs by MTT assay; type: cell-based; outline: as §2
HL-60 [14] = assay: Induction of apoptosis in human HL-60 cells assessed as viable cells at 3 uM after 48 hrs by Annexin V-FITC/propidium iodide staining based flow cytometric analysis (reference value: 93.4%); type: functional; settings: read-out: Activity
Outline: (§3)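 HL-60 cells (1 × 10^6/well) exposed 48 h to compound dilutions, collected, PBS-washed, resuspended in Annexin V-FITC binding buffer, stained with propidium iodide and Annexin V-FITC for 15 min, then analysed by flow cytometry.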

Jurkat = assay: Antiproliferative activity against human Jurkat cells assessed as inhibition of cell proliferation after 48 hrs by MTT assay; type: functional, cell-based; outline: as §1
NCI-H929 = assay: Antiproliferative activity against human NCI-H929 cells assessed as inhibition of cell proliferation after 48 hrs by MTT assay; type: functional, cell-based; settings: NCI-H929, 48 h; outline: as §1
HL-60 [15] = assay: Induction of apoptosis in human HL-60 cells assessed as late apoptotic cells at 3 uM after 48 hrs by Annexin V-FITC/propidium iodide staining based flow cytometric analysis (reference value: 1.45%); type: functional; outline: as §3

| SMILES | IC50 [1] [µM] | also measured |
| --- | --- | --- |
| CC(C)(C)c1ccc(CN2CC(=O)N(Cc3ccc(C(=O)NO)cc3)C2=O)cc1 | 0.0407 | – |
| O=C(NO)c1ccc(CN2C(=O)CN(CCc3ccccc3)C2=O)cc1 | 0.0217 | – |
| Cc1ccc(CN2CC(=O)N(Cc3ccc(C(=O)NO)cc3)C2=O)cc1 | 0.0176 | – |
| O=C(NO)c1ccc(CN2C(=O)CN(Cc3ccccc3)C2=O)cc1 | 0.0125 | – |
| CC(C)(C)OC(=O)Nc1ccc(-c2cc(NC(=O)CCCCCCC(=O)NO)no2)cc1 | – | IC50 (Histone deacetylase 1 [5]): 0.271 µM; IC50 (Histone deacetylase 8 [6]): 6.85 µM; IC50 (Histone deacetylase 2 [7]): 0.252 µM; IC50 (Histone deacetylase 3): 0.00042 µM |
| O=C(NO)c1ccc(CN2C(=O)C(Cc3ccccc3)N(Cc3cccc4ccccc34)C2=O)cc1 (racemic) | 0.0288 | – |
| O=C(NO)c1ccc(CN2C(=O)NC(Cc3ccc(Cl)cc3)(c3ccccc3)C2=O)cc1 (racemic) | 0.054 | – |
| Cc1ccc(CN2C(=O)N(Cc3ccc(C(=O)NO)cc3)C(=O)C2Cc2ccccc2)cc1 (racemic) | 0.0378 | – |
| CCCN1C(=O)N(Cc2ccc(C(=O)NO)cc2)C(=O)C1Cc1ccccc1 (racemic) | 0.0569 | – |
| O=C(NO)c1ccc(CN2C(=O)C(Cc3ccccc3)N(Cc3ccc4ccccc4c3)C2=O)cc1 (racemic) | 0.0251 | – |
| O=C(NO)c1ccc(CN2C(=O)C(Cc3ccccc3)N(Cc3ccccc3)C2=O)cc1 (racemic) | 0.0213 | – |
| COc1ccc(CN2C(=O)N(Cc3ccc(C(=O)NO)cc3)C(=O)C2Cc2ccccc2)cc1 (racemic) | 0.102 | – |
| COc1ccc(CC2(c3ccccc3)NC(=O)N(Cc3ccc(C(=O)NO)cc3)C2=O)cc1 (racemic) | 0.0724 | – |
| O=C(NO)c1ccc(CN2C(=O)NC(Cc3cccc4ccccc34)(c3ccccc3)C2=O)cc1 (racemic) | 0.0919 | – |
| CC1(c2ccccc2)NC(=O)N(Cc2ccc(C(=O)NO)cc2)C1=O (racemic) | 0.0749 | – |
| CC(C)(C)c1ccc(CN2C(=O)N(Cc3ccc(C(=O)NO)cc3)C(=O)C2Cc2ccccc2)cc1 (racemic) | 0.139 | – |
| O=C(NO)c1ccc(CN2C(=O)C(Cc3ccccc3)N(Cc3ccncc3)C2=O)cc1 (racemic) | 0.0139 | – |
| Cc1ccc(CC2(c3ccccc3)NC(=O)N(Cc3ccc(C(=O)NO)cc3)C2=O)cc1 (racemic) | 0.0824 | – |
| CN1CCc2c(c3ccccc3n2Cc2ccc(C(=O)NO)cc2)C1 [TUBASTATIN A] | – | IC50 (HL-60 [11]): 4.09 µM; IC50 [12]: 48.6 µM; IC50 (HEL): 8.09 µM; IC50 (KG-1): 8.82 µM; Activity (HL-60 [13]): 6.12%; IC50 (HUVEC): 69.2 µM; viability at 3 µM (HL-60 [14]): 87.6%; IC50 (Jurkat): 14.6 µM; IC50 (NCI-H929): 15.4 µM; Activity (HL-60 [15]): 6.24% |

Second part, led by results:

| IC50 [1] [µM] | SMILES | also measured |
| --- | --- | --- |
| 0.0131 | O=C(NO)c1ccc(CN2C(=O)CN(Cc3ccc4ccccc4c3)C2=O)cc1 | – |
| 0.0534 | CCCN1CC(=O)N(Cc2ccc(C(=O)NO)cc2)C1=O | – |
| 0.0083 | O=C(NO)c1ccc(CN2C(=O)CN(Cc3ccc(Cl)cc3)C2=O)cc1 | IC50 (Histone deacetylase 1 [2]): 0.863 µM; IC50 (Histone deacetylase 8 [3]): 0.994 µM; IC50 (Histone deacetylase 2 [4]): 1.08 µM |
| 0.119 | CN1CC(=O)N(Cc2ccc(C(=O)NO)cc2)C1=O | – |
| 0.0282 | COc1ccc(CN2CC(=O)N(Cc3ccc(C(=O)NO)cc3)C2=O)cc1 | – |
| 0.0247 | O=C(NO)c1ccc(CN2C(=O)NC(CCc3ccccc3)(c3ccccc3)C2=O)cc1 (racemic) | – |
| 0.006 | O=C(NO)c1ccc(CN2C(=O)C(Cc3ccccc3)N(Cc3ccc(Cl)cc3)C2=O)cc1 (racemic) | IC50 (Histone deacetylase 1 [2]): 8.18 µM; IC50 (Histone deacetylase 8 [3]): 3.99 µM; Ratio IC50 (Homo sapiens [8]): 664; Ratio IC50 (Homo sapiens [9]): 1380; IC50 (Histone deacetylase 2 [4]): 8.26 µM; Ratio IC50 (Homo sapiens [10]): 1360 |
| 0.115 | CC(C)(C)c1ccc(CC2(c3ccccc3)NC(=O)N(Cc3ccc(C(=O)NO)cc3)C2=O)cc1 (racemic) | – |
| 0.174 | CCCN1C(=O)N(Cc2ccc(C(=O)NO)cc2)C(=O)C1CC(C)C (racemic) | – |
| 0.0048 | O=C(NO)c1ccc(CN2C(=O)C(Cc3ccccc3)N(Cc3ccccn3)C2=O)cc1 (racemic) | IC50 (Histone deacetylase 1 [2]): 3.42 µM; IC50 (Histone deacetylase 8 [3]): 7.83 µM; IC50 (Histone deacetylase 2 [4]): 5.08 µM |
| 0.0509 | CCCC1(c2ccccc2)NC(=O)N(Cc2ccc(C(=O)NO)cc2)C1=O (racemic) | – |
| 0.0719 | O=C(NO)c1ccc(CN2C(=O)NC(Cc3ccccc3)(c3ccccc3)C2=O)cc1 (racemic) | – |
| 0.251 | CC(C)CC1C(=O)N(Cc2ccc(C(=O)NO)cc2)C(=O)N1C (racemic) | – |
| 0.0746 | O=C(NO)c1ccc(CN2C(=O)NC(Cc3ccc4ccccc4c3)(c3ccccc3)C2=O)cc1 (racemic) | – |
| 0.0202 | O=C(NO)c1ccc(CN2C(=O)C(Cc3ccccc3)N(CCc3ccccc3)C2=O)cc1 (racemic) | – |
| 0.107 | CN1C(=O)N(Cc2ccc(C(=O)NO)cc2)C(=O)C1Cc1ccccc1 (racemic) | – |
| 0.129 | CC(C)CC1C(=O)N(Cc2ccc(C(=O)NO)cc2)C(=O)N1Cc1ccccc1 (racemic) | – |
